Source: the M2OR odorant receptor database

Legend:
Details in all cases: stereoisomer not certain
O10Q1 Q10R E12D = test system: O10Q1 Q10R E12D
Procedure, shortened: (§1)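 Transient luciferase assays in mammalian cell lines were common, though methods varied by source. The values come from published papers and their supplementary material, with extra details from the original authors when needed. Responsive refers to a measured signal the original authors judged statistically different from baseline, and non-responsive (inactive) to the remainder.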

O10R2 I170L = test system: O10R2 I170L
Sequence of O10R2 I170L (as listed by the source, stated change not applied): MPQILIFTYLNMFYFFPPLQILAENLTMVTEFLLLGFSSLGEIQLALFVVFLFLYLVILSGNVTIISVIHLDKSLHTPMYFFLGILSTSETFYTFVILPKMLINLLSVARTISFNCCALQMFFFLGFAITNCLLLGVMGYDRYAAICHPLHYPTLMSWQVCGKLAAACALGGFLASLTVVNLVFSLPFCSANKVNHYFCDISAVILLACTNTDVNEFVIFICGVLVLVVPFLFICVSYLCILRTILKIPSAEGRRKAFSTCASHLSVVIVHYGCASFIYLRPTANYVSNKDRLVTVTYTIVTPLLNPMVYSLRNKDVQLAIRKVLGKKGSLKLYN
Procedure, shortened: as §1

O10T2 I137M = test system: O10T2 I137M
Sequence of O10T2 I137M (as listed by the source, stated change not applied): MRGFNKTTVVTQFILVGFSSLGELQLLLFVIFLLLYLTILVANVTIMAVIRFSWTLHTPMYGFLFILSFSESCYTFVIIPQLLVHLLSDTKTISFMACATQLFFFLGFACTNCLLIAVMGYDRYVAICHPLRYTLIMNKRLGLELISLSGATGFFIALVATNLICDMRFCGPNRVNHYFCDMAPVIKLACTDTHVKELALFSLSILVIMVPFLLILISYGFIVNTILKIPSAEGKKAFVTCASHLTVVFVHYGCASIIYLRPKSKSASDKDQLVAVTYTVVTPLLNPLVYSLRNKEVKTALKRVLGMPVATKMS
Procedure, shortened: as §1

O10V1 Q123R = test system: O10V1 Q123R
Sequence of O10V1 Q123R (as listed by the source, stated change not applied): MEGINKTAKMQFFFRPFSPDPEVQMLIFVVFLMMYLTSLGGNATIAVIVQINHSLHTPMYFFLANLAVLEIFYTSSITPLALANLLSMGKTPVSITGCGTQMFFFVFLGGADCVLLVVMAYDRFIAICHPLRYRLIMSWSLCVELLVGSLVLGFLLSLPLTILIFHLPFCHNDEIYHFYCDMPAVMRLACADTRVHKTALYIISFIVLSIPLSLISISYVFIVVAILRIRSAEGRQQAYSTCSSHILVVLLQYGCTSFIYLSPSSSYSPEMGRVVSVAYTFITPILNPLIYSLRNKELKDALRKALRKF
Procedure, shortened: as §1

O10X1 N4T R181S = test system: O10X1 N4T R181S
Procedure, shortened: as §1

O11G2 F3I I99N V116I = test system: O11G2 F3I I99N V116I
Procedure, shortened: as §1

O11H1 M240V = test system: O11H1 M240V
Sequence of O11H1 M240V (as listed by the source, stated change not applied): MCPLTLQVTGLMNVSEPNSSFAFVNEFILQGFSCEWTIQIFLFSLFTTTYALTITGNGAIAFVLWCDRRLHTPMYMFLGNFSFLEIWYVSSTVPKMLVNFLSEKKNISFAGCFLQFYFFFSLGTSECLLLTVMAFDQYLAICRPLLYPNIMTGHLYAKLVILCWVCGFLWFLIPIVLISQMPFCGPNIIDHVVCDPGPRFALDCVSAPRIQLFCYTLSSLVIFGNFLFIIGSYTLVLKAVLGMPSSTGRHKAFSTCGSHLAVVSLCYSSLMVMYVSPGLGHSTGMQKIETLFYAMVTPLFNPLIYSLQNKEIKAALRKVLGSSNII
Procedure, shortened: as §1

O11H6 I107T = test system: O11H6 I107T
Sequence of O11H6 I107T (as listed by the source, stated change not applied): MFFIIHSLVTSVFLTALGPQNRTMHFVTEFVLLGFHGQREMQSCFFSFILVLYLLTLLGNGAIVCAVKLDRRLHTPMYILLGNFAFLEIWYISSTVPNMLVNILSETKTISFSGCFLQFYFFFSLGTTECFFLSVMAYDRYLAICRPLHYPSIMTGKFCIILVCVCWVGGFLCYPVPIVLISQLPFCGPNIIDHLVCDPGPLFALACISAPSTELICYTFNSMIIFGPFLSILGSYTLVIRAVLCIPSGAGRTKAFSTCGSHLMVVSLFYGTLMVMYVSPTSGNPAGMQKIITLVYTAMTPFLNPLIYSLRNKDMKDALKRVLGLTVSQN
Procedure, shortened: as §1

O11HC C156Y V240M = test system: O11HC C156Y V240M
Procedure, shortened: as §1

O12D2 S104F = test system: O12D2 S104F
Sequence of O12D2 S104F (as listed by the source, stated change not applied): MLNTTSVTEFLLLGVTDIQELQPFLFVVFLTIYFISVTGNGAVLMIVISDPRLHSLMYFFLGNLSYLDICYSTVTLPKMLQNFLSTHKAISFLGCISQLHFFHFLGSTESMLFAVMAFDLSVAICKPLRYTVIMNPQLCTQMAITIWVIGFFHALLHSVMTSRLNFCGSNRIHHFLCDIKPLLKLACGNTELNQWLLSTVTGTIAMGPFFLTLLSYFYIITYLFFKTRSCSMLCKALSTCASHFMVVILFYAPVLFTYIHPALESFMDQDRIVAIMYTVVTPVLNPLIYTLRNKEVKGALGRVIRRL
Procedure, shortened: as §1

O13C2 H6Q = test system: O13C2 H6Q
Sequence of O13C2 H6Q (as listed by the source): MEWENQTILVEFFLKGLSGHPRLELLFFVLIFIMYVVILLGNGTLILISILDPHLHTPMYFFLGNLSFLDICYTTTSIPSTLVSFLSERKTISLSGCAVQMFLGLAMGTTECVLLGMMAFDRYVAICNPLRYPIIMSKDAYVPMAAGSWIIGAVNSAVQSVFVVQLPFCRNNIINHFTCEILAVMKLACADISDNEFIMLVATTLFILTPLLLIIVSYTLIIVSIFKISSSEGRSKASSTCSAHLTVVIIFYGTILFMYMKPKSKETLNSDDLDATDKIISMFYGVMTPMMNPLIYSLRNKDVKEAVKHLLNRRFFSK
Procedure, shortened: as §1

O13C8 A19D = test system: O13C8 A19D
Sequence of O13C8 A19D (as listed by the source, stated change not applied): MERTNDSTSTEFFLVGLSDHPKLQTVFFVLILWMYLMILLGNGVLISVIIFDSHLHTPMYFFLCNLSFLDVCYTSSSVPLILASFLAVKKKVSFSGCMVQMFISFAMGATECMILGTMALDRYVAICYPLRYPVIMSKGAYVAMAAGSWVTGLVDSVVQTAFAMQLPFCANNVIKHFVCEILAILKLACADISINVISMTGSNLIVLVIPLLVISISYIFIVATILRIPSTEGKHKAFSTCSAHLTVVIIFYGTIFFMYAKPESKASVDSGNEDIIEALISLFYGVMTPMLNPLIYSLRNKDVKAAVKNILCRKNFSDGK
Procedure, shortened: as §1

O13C9 H17L V19G L23H = test system: O13C9 H17L V19G L23H
Procedure, shortened: as §1

O13C9 Q6H = test system: O13C9 Q6H
Sequence of O13C9 Q6H (as listed by the source): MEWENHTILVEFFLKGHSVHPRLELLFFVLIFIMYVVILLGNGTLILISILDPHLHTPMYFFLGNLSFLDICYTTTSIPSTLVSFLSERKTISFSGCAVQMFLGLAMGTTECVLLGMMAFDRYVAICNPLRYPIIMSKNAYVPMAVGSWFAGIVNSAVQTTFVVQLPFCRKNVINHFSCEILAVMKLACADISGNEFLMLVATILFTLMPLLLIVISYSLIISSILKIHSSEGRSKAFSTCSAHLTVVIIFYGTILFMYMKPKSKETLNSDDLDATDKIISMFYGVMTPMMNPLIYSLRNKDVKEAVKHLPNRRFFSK
Procedure, shortened: as §1

O13F1 F18S T254M = test system: O13F1 F18S T254M
Procedure, shortened: as §1

O13F1 F18S = test system: O13F1 F18S
Sequence of O13F1 F18S (as listed by the source, stated change not applied): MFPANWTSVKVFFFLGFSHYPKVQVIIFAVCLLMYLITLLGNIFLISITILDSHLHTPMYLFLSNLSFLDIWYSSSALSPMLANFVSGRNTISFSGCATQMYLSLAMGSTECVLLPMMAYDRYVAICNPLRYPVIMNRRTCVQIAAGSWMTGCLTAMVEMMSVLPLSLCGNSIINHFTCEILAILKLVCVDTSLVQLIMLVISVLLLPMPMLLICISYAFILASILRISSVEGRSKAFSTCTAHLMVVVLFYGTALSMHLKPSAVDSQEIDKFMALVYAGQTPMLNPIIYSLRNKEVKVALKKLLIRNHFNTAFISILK
Procedure, shortened: as §1

O13G1 K46I M146L = test system: O13G1 K46I M146L
Procedure, shortened: as §1

O13G1 = test system: O13G1
Sequence of O13G1 (as listed by the source): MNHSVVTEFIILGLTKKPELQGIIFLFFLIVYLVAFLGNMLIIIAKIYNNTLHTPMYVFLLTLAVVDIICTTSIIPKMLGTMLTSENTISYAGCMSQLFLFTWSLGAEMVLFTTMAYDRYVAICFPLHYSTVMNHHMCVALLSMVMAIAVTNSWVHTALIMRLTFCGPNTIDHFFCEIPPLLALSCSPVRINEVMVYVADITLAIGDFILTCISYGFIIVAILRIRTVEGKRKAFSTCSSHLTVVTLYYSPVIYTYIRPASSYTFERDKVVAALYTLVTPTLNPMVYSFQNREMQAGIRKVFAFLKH
Procedure, shortened: as §1

O13H1 Y266S = test system: O13H1 Y266S
Sequence of O13H1 Y266S (as listed by the source, stated change not applied): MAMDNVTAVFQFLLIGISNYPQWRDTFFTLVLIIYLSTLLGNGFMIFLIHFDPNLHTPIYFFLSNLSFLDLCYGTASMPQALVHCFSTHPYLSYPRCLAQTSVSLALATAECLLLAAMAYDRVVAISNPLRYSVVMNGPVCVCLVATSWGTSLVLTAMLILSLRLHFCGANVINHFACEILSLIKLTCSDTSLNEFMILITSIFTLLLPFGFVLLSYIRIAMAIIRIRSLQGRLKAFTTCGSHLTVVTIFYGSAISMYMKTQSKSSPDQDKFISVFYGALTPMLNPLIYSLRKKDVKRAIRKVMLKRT
Procedure, shortened: as §1

O13J1 = test system: O13J1
Sequence of O13J1 (as listed by the source): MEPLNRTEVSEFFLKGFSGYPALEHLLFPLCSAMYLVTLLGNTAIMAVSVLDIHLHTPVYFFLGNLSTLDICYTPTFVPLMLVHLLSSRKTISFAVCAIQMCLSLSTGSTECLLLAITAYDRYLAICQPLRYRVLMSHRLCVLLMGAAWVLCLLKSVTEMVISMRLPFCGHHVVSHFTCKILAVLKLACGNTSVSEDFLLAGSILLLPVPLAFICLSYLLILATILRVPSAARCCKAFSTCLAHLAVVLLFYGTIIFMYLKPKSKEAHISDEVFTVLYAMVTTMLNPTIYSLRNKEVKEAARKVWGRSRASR
Procedure, shortened: as §1

Measured: odorant receptor agonist call;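 note: active if original authors judged signal statistically different from baseline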

C=CCOC(=O)Cc1ccccc1
inactive: O10Q1 Q10R E12D | O10R2 I170L | O10T2 I137M | O10V1 Q123R | O10X1 N4T R181S | O11G2 F3I I99N V116I | O11H1 M240V | O11H6 I107T | O11HC C156Y V240M | O12D2 S104F | O13C2 H6Q | O13C8 A19D | O13C9 H17L V19G L23H | O13C9 Q6H | O13F1 F18S T254M | O13F1 F18S | O13G1 K46I M146L | O13G1 | O13H1 Y266S | O13J1
